Results on three compounds are retold here after paper PMC3263826 (ACS medicinal chemistry letters, 2011).

The target of data set [1] is T1, human MAO A (Homo sapiens, UniProt P21397).
T1 sequence (P21397 1-527): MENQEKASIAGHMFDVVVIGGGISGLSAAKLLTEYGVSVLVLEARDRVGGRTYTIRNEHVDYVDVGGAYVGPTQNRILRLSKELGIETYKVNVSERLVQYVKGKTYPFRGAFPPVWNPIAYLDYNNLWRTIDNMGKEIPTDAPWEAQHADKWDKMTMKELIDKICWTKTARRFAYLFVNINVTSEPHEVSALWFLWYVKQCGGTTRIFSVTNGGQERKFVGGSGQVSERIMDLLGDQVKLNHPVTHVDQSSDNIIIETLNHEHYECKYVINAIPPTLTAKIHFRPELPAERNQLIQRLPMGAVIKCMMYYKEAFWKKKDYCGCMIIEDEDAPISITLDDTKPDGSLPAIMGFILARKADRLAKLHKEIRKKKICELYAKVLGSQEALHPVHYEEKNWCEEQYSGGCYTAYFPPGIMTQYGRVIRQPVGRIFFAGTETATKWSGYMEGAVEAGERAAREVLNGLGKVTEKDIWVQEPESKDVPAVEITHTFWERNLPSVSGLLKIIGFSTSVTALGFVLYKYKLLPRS
Put plainly: Inhibition of purified recombinant human MAO A. It counts as biochemical. Conditions: for inhibition pattern with MAO A: species not given.

The target in data set [2] is T2, human MAO B (Homo sapiens, UniProt P27338).
T2 sequence (P27338 1-520): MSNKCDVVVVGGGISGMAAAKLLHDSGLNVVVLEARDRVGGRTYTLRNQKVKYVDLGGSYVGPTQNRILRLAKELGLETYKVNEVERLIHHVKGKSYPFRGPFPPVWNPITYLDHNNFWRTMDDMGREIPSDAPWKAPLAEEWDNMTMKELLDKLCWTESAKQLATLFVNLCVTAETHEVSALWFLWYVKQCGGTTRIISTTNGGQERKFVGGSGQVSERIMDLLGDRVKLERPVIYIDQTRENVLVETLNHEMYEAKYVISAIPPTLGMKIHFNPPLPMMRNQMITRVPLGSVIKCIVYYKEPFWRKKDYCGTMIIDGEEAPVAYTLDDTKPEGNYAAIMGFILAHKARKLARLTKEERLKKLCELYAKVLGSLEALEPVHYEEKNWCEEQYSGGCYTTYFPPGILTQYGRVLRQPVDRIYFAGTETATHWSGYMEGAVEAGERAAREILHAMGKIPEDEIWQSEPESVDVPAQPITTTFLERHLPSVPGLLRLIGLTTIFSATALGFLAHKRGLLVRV
Briefly: Inhibition of purified recombinant human MAO B. Particulars: for inhibition pattern with MAO B: species not given. In kind it is biochemical.

Data set [3] concerns the target human histone demethylase LSD1 (Homo sapiens, UniProt O60341). Put plainly: Inhibition of human histone demethylase LSD1. In kind it is biochemical. Particulars: concentrations up to 100 μM. The method in brief: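 Enzyme is recombinant human LSD1 purified as a complex with CoREST. Test compound was assayed at concentrations up to 100 μM.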
Data set [4] deals with T3, rat MAO A (Rattus norvegicus, UniProt P21396).
T3 sequence (P21396 1-526): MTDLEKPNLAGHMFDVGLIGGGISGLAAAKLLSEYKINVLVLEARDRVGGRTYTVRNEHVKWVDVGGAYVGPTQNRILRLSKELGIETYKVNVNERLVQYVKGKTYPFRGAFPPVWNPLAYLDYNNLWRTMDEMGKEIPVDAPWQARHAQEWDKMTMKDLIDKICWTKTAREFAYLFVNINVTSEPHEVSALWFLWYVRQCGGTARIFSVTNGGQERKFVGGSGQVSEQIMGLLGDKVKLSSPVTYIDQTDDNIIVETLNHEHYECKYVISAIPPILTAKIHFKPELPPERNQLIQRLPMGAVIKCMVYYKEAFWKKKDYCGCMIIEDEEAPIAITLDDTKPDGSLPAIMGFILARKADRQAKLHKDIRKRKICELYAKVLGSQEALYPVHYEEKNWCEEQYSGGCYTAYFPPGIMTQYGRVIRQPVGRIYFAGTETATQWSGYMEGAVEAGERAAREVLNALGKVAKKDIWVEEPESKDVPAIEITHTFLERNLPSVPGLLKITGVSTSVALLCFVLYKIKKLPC
Briefly: Inhibition of purified recombinant rat MAO A. Conditions: accessible concentration range (~100 μM). In kind it is biochemical.

Data set [5] concerns MPTP-mouse model for Parkinson's disease. Particulars: cited from earlier work.
For data set [6] the following is noted: cited from earlier work.

Consider `CN(CCOc1ccc(CC2SC(=O)NC2=O)cc1)c1ccccn1` (centres unmarked) [Rosiglitazone, rosiglitazone], for which the “inhibition pattern with MAO A” value in data set [1] is reported as “competitively”. Further, the “substrate of MAO A” value in data set [1] (time course of hours) was “very slow substrate”. Further, in data set [2], the “inhibition pattern with MAO B” value is listed as “competitively”. The “substrate of MAO B” value in data set [2] (time course of hours) is “very slow substrate”. In addition, the “inhibition of LSD1” value in data set [3] is recorded as “No inhibition”.

For `Cc1c(C)c2c(c(C)c1O)CCC(C)(COc1ccc(CC3SC(=O)NC3=O)cc1)O2` (centres unmarked) [Troglitazone, troglitazone], in data set [1], the “inhibition pattern with MAO A” value was “non-competitive”. Also, in data set [2], the “inhibition pattern with MAO B” value is listed as “non-competitive”.

Turning to `CCc1ccc(CCOc2ccc(CC3SC(=O)NC3=O)cc2)nc1` (centres unmarked) [Pioglitazone, pioglitazone], in data set [1] (accessible concentration range (~100 μM)), the “inhibitory activity against human MAO A” value is reported as “does not exhibit any inhibitory activity”. For the same compound, in data set [4], the “inhibitory activity against rat MAO A” value is “does not exhibit any inhibitory activity”. Also, the “inhibition pattern with MAO B” value in data set [2] is given as “competitively”. Further, the “inhibition of LSD1” value in data set [3] is given as “No inhibition”. In data set [5], the “neuroprotection in MPTP-mouse model” value was “effective neuroprotectant”. Moreover, the “brain (therapeutic neuroprotective) concentration” value in data set [6] (monkey, in vivo) is ~ 0.14 μM. Also, in data set [6] (monkeys with induced symptoms characteristic of Parkinson's disease), the plasma concentration is recorded as ~ 4.9 μM.
